Reference: article PMC8895471 (Oncology Letters, 2022)

Key:
Assay type in all cases: cell-based, human
[1] = test system: mutant KRAS gene expression (mRNA) in AsPC-1 cells; experiment: KRAS expression profile by quantitative real-time PCR; conditions: AsPC-1, 2 µM or 4 µM PNAs, 48 h, normalised to GAPDH, n=3
AsPC-1 cells [2] = experiment: Apoptosis assay using Annexin V/PI double staining; conditions: AsPC-1, 2 µM PNA, 48 h; untreated control 7%; mean of n=3
Summary of the method: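 AsPC-1 cells (5×10^5) were seeded in six-well plates and transfected the next day with PNAs using lipofectamine, then incubated for 48 h. Adherent and floating cells were harvested by trypsinization, washed, and resuspended in ice-cold binding buffer with FITC-Annexin V and PI. Cells were stained 15 min at room temperature in the dark and analysed by flow cytometry. Data are mean ± standard error, n=3.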

AsPC-1 cells [3] = experiment: Cytotoxicity / viability, XTT assay; conditions: AsPC-1, 10, 15 or 20 µM gemcitabine, 48 h
[4] = test system: RAS protein in AsPC-1 cells; experiment: Western blot analysis of RAS protein; conditions: AsPC-1, PNA-treated 48 h, band intensity of three blots
Summary of the method: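 AsPC-1 cells were treated with PNAs for 48 h, then lysed 20 min on ice in RIPA buffer with protease inhibitor and cleared at 13,000 rpm, 10 min, 4 °C. 20 µg protein per lane was resolved by SDS-PAGE and transferred by semi-dry blotting. Blots were blocked 1 h in 5% milk/TBST, probed overnight with anti-Ras antibody, then with peroxidase-conjugated secondary 1 h at room temperature. GAPDH served as reference.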

Molecule | effect on mutant KRAS gene expression (mRNA, RT-qPCR) [1] | apoptosis (percentage of apoptotic cells) (AsPC-1 cells [2]) [%] | cell viability (XTT) (AsPC-1 cells [3]) | RAS protein levels (western blot) [4]
CTDCGCCDTCDGCTCCD-KKK [PNA3] | dose-dependent and have a significant effect | 20 |  | 
Nc1ccn([C@@H]2O[C@H](CO)[C@@H](O)C2(F)F)c(=O)n1 [Gemcitabine] |  |  | total death with no dose response | 
CTACGCCATCAGCTCCA-KKK [PNA1] | weaker effect of PNA1 at 4 µm compared to PNA1 at 1 µM | 18 |  | decrease in total RAS protein levels
CTDCpGCCDTCpDGCTCCpD [PNA14] | dose-dependent and have a significant effect | 20 |  | 
